Assay results collected from several papers.
Compare with care: the assays were run in different laboratories.

| technique | matrix | time | pH | temperature | notes | solubility | Structure (SMILES) |
| --- | --- | --- | --- | --- | --- | --- | --- |
| – | simulated gastric fluid | – | pH 1.02 | 25 °C | acidic | > 3750 µg/mL | Cn1cncc1[C@@](N)(c1ccc(Cl)cc1)c1ccc2c(c1)c(-c1cccc(Cl)c1)cc(=O)n2C |
| – | aqueous buffer | – | pH 2.05 | – | – | 2 µg/mL | Cn1cnc2ccc(Nc3c(F)ccc(NS(=O)(=O)N4CC(F)C4)c3Cl)c(Cl)c2c1=O |
| – | FaSSIF | – | – | – | – | 50 µg/mL | Cc1c(C(=O)O)ccc2c3n(nc12)[C@@H]1[C@H](C3)N(CC2CC2)[C@@]2(C(=O)Nc3cc(Cl)ccc32)[C@H]1c1cccc(Cl)c1F |
| – | water | – | – | – | – | 75 µM | Cc1noc(C)c1CC(=O)N1CCOc2c(cc(-c3cccc(Cl)c3)cc2OCC2CCCN(C)C2)C1 (stereo not drawn) |
| – | aqueous buffer | – | pH 7 | – | – | 25 µg/mL | O=[N+]([O-])c1ccc(/C=N/c2c(-c3ccccc3)nc3ccc(Cl)cn23)cc1 |
| shake flask | PBS | 24 h | pH 7.4 | 25 °C | – | ~20 µg/mL | CC(=Nc1ccc(N=Cc2ccc3[nH]cnc3c2)cc1)N(C)C |
| – | aqueous buffer | – | pH 7.4 | – | – | 50 µg/mL | N#C[C@@]12C[C@@H]1[C@@H](n1cnc3c(N[C@@H](C4CCC4)C4CC4)nc(I)nc31)[C@H](O)[C@@H]2O |
| – | PBS | – | – | – | – | > 20 µM | CC(=O)C(C)n1c(CN2CCN(c3cccc(Cl)c3)CC2)nc2c1c(=O)n(C)c(=O)n2C (stereo not drawn) |
| – | aqueous buffer | – | pH 7 | – | – | 25 µg/mL | O=[N+]([O-])c1cccc(/C=N/c2c(-c3ccccc3)nc3ccc(Cl)cn23)c1 |
| – | PBS | 90 min | pH 7.4 | – | – | > 10 µM | CC(C)[C@H](NC(=O)[C@H](Cc1cscn1)NC(=O)CCc1ccccc1)C(=O)N[C@@H](CCCNC(=N)N)C(=O)c1nc2ccccc2s1 |
| shake flask | PBS | – | pH 7.4 | 25 °C | – | 0.38 µg/mL | C/C(=N/c1ccc(/N=C/c2ccc(/C=N/c3ccc(/N=C(/C)N(C)C)cc3)cc2)cc1)N(C)C |
| – | PBS | – | – | – | – | > 20 µM | Cc1cc(C)c2nc(-c3ccncc3)cc(C(=O)NCCCn3ccnc3)c2c1 |
